# Test results taken from ChEMBL document CHEMBL2057145, “Development of novel antibacterial agents against methicillin-resistant Staphylococcus aureus” (Bioorg Med Chem, 2012).
# Columns and labels:
# [1] = system: Staphylococcus aureus; assay: Antibacterial activity against Staphylococcus aureus ATCC 29213 after 24 hrs by broth microdilution method; assay type: functional; details: ATCC 29213, 24 h
# [2] = system: Staphylococcus epidermidis; assay: Antibacterial activity against Staphylococcus epidermidis ATCC 35984 after 24 hrs by broth microdilution method; assay type: functional; details: RP62A
# [3] = system: HT-29; assay: Antiproliferative activity against human HT-29 cells after 24 hrs by MTT assay; assay type: cell-based; details: HT-29, 24 h
# Summary of the method: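 HT-29 human colon adenocarcinoma cells seeded at 1 × 10⁴ cells/well in RPMI 1640 with 10% FBS and 10 µg/mL gentamicin, left overnight at 37 °C, 5% CO₂. Medium then replaced with medium holding test agents (final DMSO 0.1%; DMSO-only controls), at least 6 wells per condition, for 24 h. Viability read by MTT (0.5 mg/mL, 2 h, 37 °C), DMSO solubilization, absorbance 570 nm.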
# [4] = Selectivity ratio of IC50 for human HT-29 cells to MIC for Staphylococcus aureus ATCC 29213; assay type: functional
# Summary of the method: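 Ratio of HT-29 IC50 (MTT assay, 24 h exposure) to MIC against S. aureus ATCC 29213 (CLSI broth microdilution, 24 h, 37 °C).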
# [5] = system: Staphylococcus aureus; assay: Antibacterial activity against Staphylococcus aureus ATCC 12598 after 24 hrs by broth microdilution method; assay type: functional; details: ATCC 12598, 24 h
# Summary of the method: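 CLSI broth microdilution. Incubation 37 °C for 24 h. MIC is the lowest concentration with no visible bacterial growth. DMSO stocks diluted in culture medium to a final DMSO of 0.1%.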
# [6] = system: Staphylococcus epidermidis; assay: Antibacterial activity against Staphylococcus epidermidis ATCC 12228 after 24 hrs by broth microdilution method; assay type: functional; details: ATCC 12228, 24 h
# [7] = system: Staphylococcus aureus; assay: Antibacterial activity against methicillin-resistant Staphylococcus aureus ATCC 33592 after 24 hrs by broth microdilution method; assay type: functional; details: ATCC 33592, 24 h
# Summary of the method: (§1)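 CLSI broth microdilution. Bacteria grown overnight on LB agar, suspended in PBS, then exposed to test agents at 0.25 to 64 µg/mL in triplicate. Incubation 37 °C for 24 h. MIC is the lowest concentration with no visible bacterial growth. DMSO stocks diluted in culture medium to a final DMSO of 0.1%.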
# [8] = system: Staphylococcus aureus; assay: Antibacterial activity against methicillin-resistant Staphylococcus aureus expressing […] subtype VT after 24 hrs by broth microdilution method; assay type: functional; summary of the method: as §1
# [9] = system: Staphylococcus intermedius; assay: Antibacterial activity against Staphylococcus intermedius ATCC 29663 after 24 hrs by broth microdilution method; assay type: functional; details: ATCC 29663, 24 h
# [10] = system: Staphylococcus lugdunensis; assay: Antibacterial activity against Staphylococcus lugdunensis isolate NTUH after 24 hrs by broth microdilution method; assay type: functional
# [11] = system: Staphylococcus aureus; assay: Antibacterial activity against methicillin-resistant Staphylococcus aureus ATCC 49476 after 24 hrs by broth microdilution method; details: ATCC 49476, 24 h
# [12] = system: Staphylococcus aureus; assay: Bactericidal activity against Staphylococcus aureus ATCC 29213 assessed as decrease in bacterial count at 8 times compound MIC after 24 hrs by time-kill assay; assay type: functional; set-up: scale not given: the % may be the effect or the level left
# Summary of the method: (§2)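 S. aureus ATCC 29213 at 5 × 10⁵ CFU/mL in CAMHB exposed to test agents at 2-, 4- and 8-fold MIC, in triplicate. DMSO-matched medium served as control. At successive times, aliquots serially diluted in PBS and plated on LB agar (37 °C, 16 h). Counts given as CFU/mL, mean ± SD (n = 3); 99.9% killing used as reference.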
# [13] = system: Staphylococcus aureus; assay: Bactericidal activity against Staphylococcus aureus ATCC 29213 assessed as decrease in bacterial count at 2 to 8 times compound MIC by time-kill assay; assay type: functional, organism-based; details: TDE = time-dependent effect; summary of the method: as §2
# [14] = system: Staphylococcus haemolyticus; assay: Antibacterial activity against Staphylococcus haemolyticus ATCC 29970 after 24 hrs by broth microdilution method; assay type: functional; details: ATCC 29970, 24 h
# [15] = system: Staphylococcus hominis; assay: Antibacterial activity against Staphylococcus hominis ATCC 27844 after 24 hrs by broth microdilution method; assay type: functional; details: ATCC 27844, 24 h
# [16] = system: Staphylococcus saprophyticus; assay: Antibacterial activity against Staphylococcus saprophyticus ATCC 15305 after 24 hrs by broth microdilution method; assay type: functional; details: ATCC 15305, 24 h
# [17] = system: Staphylococcus aureus; assay: Antibacterial activity against Staphylococcus aureus assessed as log decrease in bacterial CFU at 32 ug/ml after 24 hrs; assay type: functional
# [18] = system: Staphylococcus aureus; assay: Antibacterial activity against methicillin-resistant Staphylococcus aureus ATCC 33592 infected in C57BL/6 mouse assessed as mouse survival time at 30 mg/kg, ip administered 1 hr post infection; assay type: functional; details: route intraperitoneal
# Summary of the method: (§3)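 Female C57BL/6 mice, N = 5 per group, were infected ip with a 100% lethal dose of MRSA, 7 × 10⁷ CFU in 0.3 ml PBS. At 1 h they received one ip dose of 30 mg/kg in vehicle (40% PEG-400, 10% […], 10% DMSO in normal saline). Body weight and morbidity were recorded daily for 7 days. Mice were sacrificed on significant morbidity, including 20% weight loss.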
# [19] = system: Mus musculus; assay: Toxicity in C57BL/6 mouse infected with methicillin-resistant Staphylococcus aureus ATCC 33592 assessed as weight loss at 30 mg/kg, ip administered 1 hr post infection measured on day 1 post infection; assay type: organism-based; set-up: dose 30 mg/kg, route intraperitoneal; details: in vivo; summary of the method: as §3
# [20] = system: Mus musculus; assay: Toxicity in C57BL/6 mouse infected with methicillin-resistant Staphylococcus aureus ATCC 33592 assessed as weight loss at 30 mg/kg, ip administered 1 hr post infection measured on day 3 to 6 post infection; assay type: organism-based; set-up: dose 30 mg/kg, route intraperitoneal; details: in vivo; summary of the method: as §3
# [21] = system: Mus musculus; assay: Toxicity in C57BL/6 mouse infected with methicillin-resistant Staphylococcus aureus ATCC 33592 assessed as mortality at 30 mg/kg, ip administered 1 hr post infection; assay type: organism-based; set-up: dose 30 mg/kg, route intraperitoneal; details: in vivo; summary of the method: as §3
# [22] = system: Mus musculus; assay: Toxicity in C57BL/6 mouse infected with methicillin-resistant Staphylococcus aureus ATCC 33592 assessed as weight loss at 30 mg/kg, ip administered 1 hr post infection; assay type: organism-based; set-up: dose 30 mg/kg, route intraperitoneal; details: in vivo; summary of the method: as §3
# [23] = system: Mus musculus; assay: Toxicity in C57BL/6 mouse infected with methicillin-resistant Staphylococcus aureus ATCC 33592 assessed as decrease in body temperature at 30 mg/kg, ip administered 1 hr post infection; assay type: organism-based; set-up: dose 30 mg/kg, route intraperitoneal; details: in vivo; summary of the method: as §3
# [24] = system: Mus musculus; assay: Toxicity in C57BL/6 mouse infected with methicillin-resistant Staphylococcus aureus ATCC 33592 assessed as lethargy at 30 mg/kg, ip administered 1 hr post infection; assay type: organism-based; set-up: dose 30 mg/kg, route intraperitoneal; details: in vivo; summary of the method: as §3
MIC [2],Compound,MIC [1],IC50 [3],Ratio [4],MIC [7],MIC [9],MIC [10],other results
4 µg/mL,NCCC(=O)Nc1ccc(-n2nc(C(F)(F)F)cc2-c2ccc(-c3ccc(C(F)(F)F)cc3)cc2)cc1,4 µg/mL,4.2 µg/mL,1.1,,,,
4 µg/mL,NCCC(=O)Nc1ccc(-n2nc(C(F)(F)F)cc2-c2ccc3c(c2)oc2ccccc23)cc1,4 µg/mL,,1.8,,,,
,NS(=O)(=O)Nc1ccc(-n2nc(C(F)(F)F)cc2-c2ccc(-c3ccccc3)cc2)cc1,1 µg/mL,,16,1 µg/mL,2 µg/mL,2 µg/mL,MIC [5]: 1 µg/mL; MIC [8]: 1 µg/mL; MIC [11]: 1 µg/mL
,Cc1ccc(-c2ccc(-c3cc(C(F)(F)F)nn3-c3ccc(NS(N)(=O)=O)cc3)cc2)cc1,1 µg/mL,,9,1 µg/mL,2 µg/mL,2 µg/mL,MIC [5]: 1 µg/mL; MIC [6]: 1 µg/mL; MIC [8]: 1 µg/mL; MIC [11]: 1 µg/mL
,NS(=O)(=O)Nc1ccc(-n2nc(C(F)(F)F)cc2-c2ccc3ccccc3c2)cc1,1 µg/mL,,19,,2 µg/mL,4 µg/mL,
4 µg/mL,NCC(=O)Nc1ccc(-n2nc(C(F)(F)F)cc2-c2ccc3c(c2)oc2ccccc23)cc1,4 µg/mL,6.5 µg/mL,1.6,,,,
,NS(=O)(=O)Nc1ccc(-n2nc(C(F)(F)F)cc2-c2ccc(-c3ccc(Br)cc3)cc2)cc1,1 µg/mL,,10,1 µg/mL,2 µg/mL,2 µg/mL,MIC [5]: 1 µg/mL; MIC [6]: 1 µg/mL; MIC [8]: 1 µg/mL; MIC [11]: 1 µg/mL
,NS(=O)(=O)Nc1ccc(-n2nc(C(F)(F)F)cc2-c2ccc3cc4ccccc4cc3c2)cc1,,11 µg/mL,2.8,2 µg/mL,4 µg/mL,4 µg/mL,MIC [6]: 2 µg/mL; MIC [8]: 2 µg/mL; MIC [14]: 16 µg/mL; MIC [15]: 2 µg/mL; MIC [16]: 8 µg/mL; MIC [11]: 2 µg/mL
4 µg/mL,NCC(=O)Nc1ccc(-n2nc(C(F)(F)F)cc2-c2ccc3c(c2)Nc2ccccc2S3)cc1,4 µg/mL,,1.6,,,,
4 µg/mL,NCC(=O)Nc1ccc(-n2nc(C(F)(F)F)cc2-c2ccc3c(ccc4ccccc43)c2)cc1 [AR-12],4 µg/mL,,0.9,,,,
4 µg/mL,NCCC(=O)Nc1ccc(-n2nc(C(F)(F)F)cc2-c2ccc3c(c2)Nc2ccccc2S3)cc1,4 µg/mL,7.5 µg/mL,1.9,,,,
4 µg/mL,NCCCC[C@H](N)C(=O)Nc1ccc(-n2nc(C(F)(F)F)cc2-c2ccc(-c3ccc(C(F)(F)F)cc3)cc2)cc1,4 µg/mL,3.3 µg/mL,0.8,,,,
,NCCCC[C@H](N)C(=O)Nc1ccc(-n2nc(C(F)(F)F)cc2-c2ccc3c(c2)Nc2ccccc2S3)cc1,2 µg/mL,5.2 µg/mL,2.6,,,,
4 µg/mL,NCCCC[C@@H](N)C(=O)Nc1ccc(-n2nc(C(F)(F)F)cc2-c2ccc3c(c2)Nc2ccccc2S3)cc1,4 µg/mL,17.5 µg/mL,4.4,,,,
,NCCCC[C@H](N)C(=O)Nc1ccc(-n2nc(C(F)(F)F)cc2-c2ccc3c(ccc4ccccc43)c2)cc1,,19.5 µg/mL,4.9,,,,
4 µg/mL,NCCCC[C@@H](N)C(=O)Nc1ccc(-n2nc(C(F)(F)F)cc2-c2ccc3c(ccc4ccccc43)c2)cc1,4 µg/mL,,0.8,,,,
8 µg/mL,NS(=O)(=O)c1ccc(-n2nc(C(F)(F)F)cc2-c2ccc(-c3ccc(Cl)cc3)cc2)cc1,4 µg/mL,12.5 µg/mL,3.1,,,,

Compound,MIC [2],MIC [1],IC50 [3],Ratio [4],MIC [7],MIC [9],MIC [10],other results
Cc1ccc(-c2cc(C(F)(F)F)nn2-c2ccc(NS(N)(=O)=O)cc2)cc1,4 µg/mL,4 µg/mL,28 µg/mL,7,4 µg/mL,8 µg/mL,16 µg/mL,MIC [5]: 4 µg/mL; MIC [6]: 4 µg/mL; MIC [8]: 4 µg/mL; MIC [11]: 4 µg/mL
NCCC(=O)Nc1ccc(-n2nc(C(F)(F)F)cc2-c2ccc3c(ccc4ccccc43)c2)cc1,4 µg/mL,4 µg/mL,6 µg/mL,1.5,,,,
NC(=O)c1ccc(-n2nc(C(F)(F)F)cc2-c2c3ccccc3cc3ccccc23)cc1,2 µg/mL,2 µg/mL,12 µg/mL,6,4 µg/mL,4 µg/mL,4 µg/mL,Activity [12]: 99.14%; Activity [13]: tde
CC1(C)S[C@@H]2[C@H](NC(=O)[C@H](N)c3ccccc3)C(=O)N2[C@H]1C(=O)O [AMPICILLIN],64 µg/mL,8 µg/mL,,,> 64 µg/mL,0.125 µg/mL,32 µg/mL,MIC [5]: 0.25 µg/mL; MIC [6]: 16 µg/mL; MIC [8]: > 64 µg/mL; MIC [14]: 0.25 µg/mL; MIC [15]: < 0.0625 µg/mL; MIC [16]: 0.5 µg/mL; MIC [11]: 64 µg/mL
Cc1ccc(-c2cc(C(F)(F)F)nn2-c2ccc(S(N)(=O)=O)cc2)cc1 [CELECOXIB],16 µg/mL,32 µg/mL,18 µg/mL,0.6,,,,FC [17]: 6
O=C(N[C@H](CO)[C@H](O)c1ccc([N+](=O)[O-])cc1)C(Cl)Cl [CHLORAMPHENICOL],8 µg/mL,8 µg/mL,,,64 µg/mL,,2 µg/mL,MIC [8]: 32 µg/mL
NS(=O)(=O)Nc1ccc(-n2nc(C(F)(F)F)cc2-c2c3ccccc3cc3ccccc23)cc1,1 µg/mL,,20 µg/mL,40,,0.5 µg/mL,4 µg/mL,Activity [12]: 99.99%; Survival [18]: 7 days; Activity [19]: Toxic; Activity [20]: Non-toxic; Activity [21]: Toxic; Activity [13]: tde
NS(=O)(=O)Nc1ccc(-n2nc(C(F)(F)F)cc2-c2ccc3c(ccc4ccccc43)c2)cc1,2 µg/mL,1 µg/mL,,12,,1 µg/mL,2 µg/mL,Activity [12]: 99.91%; Activity [22]: > 20%; Activity [23]: Toxic; Activity [24]: Toxic; Survival [18]: <=2 day; Activity [13]: tde
